HUVEC inhibit: human endothelial cell proliferation inhibition. AID 648. HUVEC proliferation, CellTiter-Glo luminescence, 72 h; stronger effect = lower value. 86,000 tested, 1.1% active. viability, % at 10 µM (by protocol);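 active = viability at or below 30%; inactive = viability above 30%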;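 also: 100% = median luminescence of DMSO-only cell control wells on each plate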
H69AR inhibit: growth inhibitors of human H69AR lung tumor cells. H69AR lung tumor viability, ATP luminescence, 72 h; stronger effect = lower value. viability, % at 10 µM. 85,000 tested, 6% active. AID 598;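 active = viability at or below 40%; inactive = viability above 40%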;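 also: multidrug resistant small cell line overexpressing MRP-1 efflux transporter; 100% = mean luminescence of untreated control wells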
Fibroblast inh: blocks proliferation of human lung fibroblasts. viability, % at 10 µM. LL 47 human lung fibroblast viability, ATP luminescence; stronger effect = lower value. 85,000 tested, 1.1% active. AID 719;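 active = viability at or below 50% in the single dose screen; inactive = viability above 50%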;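 also: compound exposure lasted 72 h before the ATP readout; 100% = median luminescence of untreated cell-only wells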
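test system = LL 47 human lung fibroblasts | amount = 1,150 fibroblasts seeded per well | medium = 15% FBS in IMEM | times = overnight cell rest, 72 h compound treatment at 37 °C | measured by = CellTiter-Glo luminescence measuring cellular ATP | read-out = viability percentage against median untreated-cell control | benchmarks = cell-only wells, no compound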
bCat KO growth: beta-catenin-lacking colon tumor cell growth suppression. HCT116 beta-catenin knockout viability, CellTiter-Glo, 60 h; stronger effect = lower value. viability, % at 10 µM. 140,000 tested, 1.5% active. AID 818;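 active = viability at or under a set limit, the compound median less 4 SD, cut at about 6% in these data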;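 also: 0% = Hyamine 1622 control at 20 µM and 100% = untreated cell control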
HCT116 PTEN-null: PTEN-deleted cell growth suppression; HCT116 PTEN-null viability, CellTiter-Glo, 60 h; stronger effect = lower value; viability, % at 10 µM; 140,000 tested, 1.2% active;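 active = viability at or below a set limit, 4 SD under the median of all tested compounds, cut at about 3.7% in these data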;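 also: PTEN knockout HCT116 line with beta catenin targeted HCT116 as companion control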
The depositor's hits bear a star; . = no result given. The entries come from a sample that favours hits as a whole.

SMILES | HUVEC inhibit | H69AR inhibit | Fibroblast inh | bCat KO growth | HCT116 PTEN-null
Cc1ccsc1C1C=C(c2cccc(Br)c2)Nc2ncnn21 (configuration not stated) | 75 | 51 | 100 | 59 | 55
Cc1ccc(CSc2nc3ccccc3c(=O)n2CCCC(=O)NCc2ccco2)cc1 | 58 | 29* | 83 | 47 | 59
CCC(/C=C1\Sc2ccc(OC)cc2N1CCO)=C\c1sc2ccc(OC)cc2[n+]1CCO | . | . | . | 2.5* | 0.9*
Cc1cc(C)c2nc(SC(C)C#N)cc(C)c2c1 (configuration not stated) | 93 | 31* | 96 | 78 | 64
COc1ccc(C(=O)n2nc(C)cc2Nc2ccccc2)cc1 | 82 | 96 | 98 | 83 | 85
O=C(NCc1ccco1)c1cnc2ccccn2c1=O | 89 | 94 | 93 | 103 | 107
c1ccc(-c2nc(N3CCNCC3)nc3ccccc23)cc1 | 63 | 4.4* | 88 | 57 | 40
CC(=O)Nc1ccc(/C=N/Nc2nc3ccccc3[nH]2)cc1 | . | . | . | 16 | 36
O=C(NCc1ccco1)C(=O)NCC1OCCCN1S(=O)(=O)c1ccccc1 (configuration not stated) | . | . | . | 102 | 93
COc1cc2c3c(c1)C1(C(=O)N3C(C)(C)C=C2C)C(C#N)=C(N)Oc2cc(O)ccc21 (configuration not stated) | 68 | 65 | 93 | 74 | 74
O=C1C=CC(=O)N1N(c1ccccc1)c1ccccc1 | . | . | . | 92 | 97
Nn1c(SCC(=O)NC2CCCc3ccccc32)nnc1-c1ccc(Cl)cc1Cl (configuration not stated) | . | . | . | 86 | 94
Cc1ccc(OC(=O)c2cccc([N+](=O)[O-])c2)c(-n2nc3ccccc3n2)c1 | . | . | . | 82 | 86
c1ccc(-c2ccc(-c3cnc4n3CCCCC4)cc2)cc1 | 48 | 95 | 97 | 78 | 79
CCCN(CCC)S(=O)(=O)c1ccc(NC(=O)COc2ccccc2)cc1 | 90 | 71 | 98 | 53 | 51
Cc1noc(C)c1CSc1nc2ccccc2c(=O)n1-c1ccccc1 | 61 | 17* | 58 | 17 | 14
CCc1nnc(NC(=O)CSc2ncnc3c2oc2ccccc23)s1 | 105 | 100 | 103 | 91 | 94
CCNc1ccc2c(Cl)cc(=O)oc2c1 | 95 | 37* | 102 | 65 | 75
CCC(C)(C)NC(=O)C(c1ccc(C)o1)N(Cc1cccs1)C(=O)Cn1nnc2ccccc21 (configuration not stated) | 79 | 49 | 43* | 2.8* | 2.4*
Cc1cc(SCC(=O)c2cccs2)nc2ccccc12 | . | . | . | 77 | 63
O=C(CN(C1CCCCC1)C1CCCCC1)N1CCc2ccccc2C1 | . | . | . | 53 | 45
c1ccc(OCc2nc3c4c(ncn3n2)-c2ccccc2CC42CCCC2)cc1 | . | . | . | 69 | 66
CC/C(=C\C(=O)c1cccnc1)Nc1ccc(C)c(C)c1 | 96 | 86 | 92 | 106 | 85
O=C(Nc1cccc(Cl)c1)Nc1cc(S(=O)(=O)N2CCCCC2)ccc1Cl | . | . | . | 3.9* | 2.4*
O=C(CSCc1ccccc1)Nc1ccc(Cl)cn1 | 85 | 91 | 98 | 96 | 97
SMILES | HUVEC inhibit | H69AR inhibit | Fibroblast inh | bCat KO growth | HCT116 PTEN-null
CCOC(=O)c1c(C)sc2c1N(C(=O)CCl)c1cc(Cl)ccc1S2 | 17* | 0.7* | 2.6* | 2.3* | 2.2*
O=C(CCCCn1c(=O)c2ccccc2n(Cc2ccc(F)cc2)c1=O)NCc1ccco1 | 56 | 22* | 70 | 13 | 13
CC(C)N1C/C(=C/c2cccnc2)C(=O)/C(=C/c2cccnc2)C1 | . | . | . | 52 | 58
O=C1S/C(=C/c2ccccc2F)C(=O)N1CCN=C1NS(=O)(=O)c2ccccc21 | . | . | . | 99 | 101
O=C1c2ccccc2NC(c2ccc(-c3ccc(Br)cc3)o2)N1O (configuration not stated) | . | . | . | 4.5* | 3.4*
Cc1ccc(-n2ncc3c(=O)[nH]c(SC(C)C)nc32)cc1 | 97 | 78 | 94 | 96 | 95
CCCN(CCC)C(=O)C1CCN(c2cc(C)nc3c(-c4ccc(OC)c(OC)c4)c(C)nn23)CC1 | 94 | 34* | 95 | 72 | 72
CC1CCN(C(=O)CSc2nnc(-c3cccnc3)n2C2CCCCC2)CC1 | 101 | 26* | . | 100 | 100
O=C(Nc1ccc(SC(F)F)cc1)c1cccc2nc3ccccc3nc12 | 26* | 10* | 39* | 50 | 70
CCOC(=O)c1sc(=NC(=O)c2ccc(OC)c(OC)c2)n(C)c1C | 77 | 20* | 97 | 85 | 67
Cn1cnc([N+](=O)[O-])c1S(=O)(=O)c1cccc(Cl)c1 | . | . | . | 1.2* | 0.9*
CC(=O)Nc1nonc1-c1nc2ccccc2n1Cc1ccccc1 | . | . | . | 75 | 73
CCCSc1nc(NCc2ccco2)c2c3c(sc2n1)COC(C)(C)C3 | 88 | 34* | 102 | 62 | 57
CCOC(=O)CSC1=C(C#N)C(=O)NC(c2ccc(OC)cc2)S1 (configuration not stated) | 79 | 2.2* | 111 | 99 | 96
Cc1cncn1CCc1nc2c3ccccc3nc(SCC(=O)Nc3cccc(Cl)c3)n2n1 | . | . | . | 5.3* | 1.0*
CCCCCNc1nc(N2CCCC2)c2c(c1C#N)CCN(C)C2 | 4.9* | 2.1* | 39* | 56 | 54
Cc1ccc2cc(C)c3nnc(SCC(=O)Nc4nc5c(s4)CCCC5)n3c2c1C | . | . | . | 91 | 90
COc1cc(/C=N/NC(=S)NCCN2CCOCC2)ccc1O | . | . | . | 90 | 102
CC1Cc2ccccc2N1C(=O)CSc1nnc2c(n1)[nH]c1ccc(F)cc12 (configuration not stated) | 53 | 38* | 100 | 36 | 7
COc1cccc([C@@H]2Oc3ccc(OC)cc3C(=O)[C@H]2O)c1 | . | . | . | 5.3* | 9
COc1ccc(NC(=O)CSc2c3c(nc4ccccc24)CCCC3)c(OC)c1 | . | . | . | 5.9* | 11
O=C(NC1CCCCC1)c1ccccc1NC(=O)C1CC1 | 100 | 92 | 100 | 100 | 98
O=C1CCCc2c1[nH]c1ccc(Cl)cc21 | 19* | 107 | 97 | 87 | 94
CC(=O)N(C(C)=O)S(=O)(=O)c1ccc(N=NN2CCOCC2)cc1 | . | . | . | 90 | 101
Cn1c(-c2ccc3c(c2)OCO3)cnc1NCc1cccc(Cl)c1 | 39 | 33* | 89 | 87 | 70
Cc1ccc(C(C)C)c(OCc2ccc(C(=O)N/N=C/c3cccc(O)c3O)cc2)c1 | . | . | . | 7 | 9
Nc1c(C(=O)NCCN2CCOCC2)c2nc3ccccc3nc2n1CCc1ccccc1 | 58 | 47 | 87 | 43 | 22
O=C(COC(=O)[C@H](Cc1ccccc1)NC(=O)c1ccco1)NCc1ccccc1 | . | . | . | 95 | 95
COCc1cc(=O)[nH]c(Nc2nc(C)c3ccccc3n2)n1 | 84 | 27* | 48* | 1.7* | 2.3*
O=C(NCCF)[C@H]1C[C@@H]1[C@H](NP(=O)(c1ccccc1)c1ccccc1)c1ccccc1 | . | . | . | 106 | 99

Screening results deposited in PubChem by SRMLSC.
